In PubChem BioAssay AID1040 (The Scripps Research Institute Molecular Screening Center, 2008):
Among all 200,000 compounds or so, about 2,000 (1%) were called active. The entries come from a sample that favours actives as a whole. Values without a mark were called inactive.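 Rule for the calls: active = inhibition above the campaign mean inhibition of all tested compounds plus 3 SD (cut at about 20% in these data); inactive = the rest.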

Each molecule was assayed against Neuropeptide Y receptor type 1 (Homo sapiens) (UniProt P25929) (assay: blockers of human neuropeptide Y Y1 receptor – cell-based, primary screen (AID 1040;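 note: 0% = DMSO wells given NPY plus isoproterenol and 100% = isoproterenol alone without NPY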)). Conditions: HEK293-CNG Y1 cells, membrane potential fluorescence; at 3.6 µM; active compounds read high; NPY at EC95, then isoproterenol.
Procedure, shortened: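 System: HEK293 cells with Y1 receptor plus CNG channel / Probe or stimulus: NPY 25 nM then isoproterenol 1 µM plus Ro 20-1724 25 µM / Compound: one concentration, 3.6 µM, in 0.4% DMSO / Schedule: compound incubation 1 h at room temperature, readout 45 min post-stimulation / Measured by: membrane potential fluorescence / Read-out: % inhibition of NPY effect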

Sequence of Neuropeptide Y receptor type 1 (Homo sapiens) (P25929 whole entry, looked up): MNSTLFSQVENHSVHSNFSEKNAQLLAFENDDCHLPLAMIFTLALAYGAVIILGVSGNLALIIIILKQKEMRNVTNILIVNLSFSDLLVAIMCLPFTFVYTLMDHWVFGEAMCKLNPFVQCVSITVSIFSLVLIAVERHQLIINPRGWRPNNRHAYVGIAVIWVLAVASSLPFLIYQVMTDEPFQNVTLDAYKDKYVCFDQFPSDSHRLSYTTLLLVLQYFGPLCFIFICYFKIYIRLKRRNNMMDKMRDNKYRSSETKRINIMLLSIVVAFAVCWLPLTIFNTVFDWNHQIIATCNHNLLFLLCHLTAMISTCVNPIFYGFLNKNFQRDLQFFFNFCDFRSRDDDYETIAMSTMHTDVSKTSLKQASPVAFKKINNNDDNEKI

Structure (SMILES)	inhibition
O=C(CN1C2=NCCN2c2ccccc21)c1cccs1	3.06%
COc1ccc(OC)c(NC(=O)CN(Cc2ccc(Cl)cc2)S(C)(=O)=O)c1	-0.76%
O=c1c2ccccc2nc2n1C1(CCCCC1)Cc1ccccc1-2	32% (active)
CN(C)c1ccc(C(CNC(=O)c2ccc(F)cc2)c2c[nH]c3ccccc23)cc1 (centres undefined)	-7.11%
O=C1C(=O)N(c2ccccc2)c2ccccc21	7.08%
Cc1ccc(C(=O)N/C(=C/c2cccs2)C(=O)N2CCCCC2)cc1	0.27%
c1cncc(-c2nnc3n2C2(CCCCC2)Cc2ccccc2-3)c1	1.15%
CCC1(CC)Cc2ccccc2-c2nc3ccccc3c(=O)n21	12.8%
N#C/C(=C\c1ccc(-c2cccc([N+](=O)[O-])c2)o1)C(=O)NCCN1CCOCC1	0.61%
Cc1ccc2nc(-c3ccc(NC(=O)c4cccnc4)cc3)oc2c1	-0.59%
COc1ccc(N2CCN(CCCNC(=O)C3CCN(S(=O)(=O)N4CCOCC4)CC3)CC2)cc1	-2.61%
COC(=O)C1C(=O)NCC1c1ccc(C)cc1 (centres undefined)	-2.75%
Clc1ccccc1-c1cc(COc2ccc3ccccc3c2)no1	25.6% (active)
CN(C)CCSc1nc(N)c2c3c(sc2n1)COC(C)(C)C3	1.6%
CCOC(=O)CSc1nc2c(sc(=S)n2CCc2ccccc2)c(=O)n1Cc1ccco1	34.8% (active)
Cc1ccc(Cl)cc1N1CCN(C(=O)c2cccc3c(=O)c(C)c(-c4ccccc4)oc23)CC1	4.2%
COc1ccc2c(c1)C(C)=CC(C)(C)N2C(=O)CNCc1ccc2c(c1)OCO2	27.3% (active)
CCCCn1c(CN2CCN(CCO)CC2)nc2ccccc21	6.52%
Cc1cc(C)nc(SC2CCCCC2NS(=O)(=O)c2ccc(Cl)cc2)n1 (centres undefined)	4.03%
N#Cc1c(N)nc2c3c(sc(=N)c2c1N)NC(=O)CC3c1ccccc1Cl (centres undefined)	1.18%
Cc1ncc([N+](=O)[O-])n1CCOC(=O)c1ccc(Br)cc1	-0.91%
O=C(Nc1ccccc1Cl)c1ccc2nsnc2c1	0.69%
CCOC(=O)c1nn(-c2cccc(C)c2)cc1C(=O)c1ccccc1	22% (active)
CN(C)S(=O)(=O)c1cccc(NC(=O)COC(=O)c2cc(=O)[nH]c(=O)[nH]2)c1	0.75%

Structure (SMILES)	inhibition
CCCn1nc(C(=O)N2CCCc3ccccc32)c2ccccc2c1=O	3.23%
O=C(/C=C/c1ccc(OCc2c(F)cccc2Cl)cc1)N1CCOCC1	5.45%
Cc1cccc(C)c1OCC(=O)NC(Cc1c[nH]c2ccccc12)C(=O)O (centres undefined)	6.9%
COc1ccc(C)c(Cn2c(-c3nonc3N)nc3ccccc32)c1	20.2% (active)
Cc1coc(C)c1C(=O)CC1(O)C(=O)N(C)c2ccc(Cl)cc21 (centres undefined)	1.88%
O=c1c2ccccc2c(-c2ccccc2)nn1-c1ccccn1	4.37%
CS(=O)(=O)N(CC(=O)N1CCCC1)Cc1ccccc1	1.29%
COc1ccc2[nH]c3c(=O)n(Cc4ccco4)cnc3c2c1	1.7%
Clc1ccc(-c2cc(COc3ccccc3)no2)cc1Cl	5%
O=C(COc1cccc(F)c1)Oc1ccc(C(=O)c2ccccc2)cc1	2.24%
O=C(Nc1cccc(Cl)c1)Nc1ccccc1NS(=O)(=O)c1cccs1	-7.2%
CCc1cc2c(NC3CCCC3)ncnc2s1	-1.37%
C=C(C)Cn1c(SCC(=O)NCc2ccco2)nc2sc3c(c2c1=O)CCC3	8.57%
O=C(CSc1nnnn1C1CCCC1)Nc1ccc2c(c1)OCCO2	22.9% (active)
Cc1c(Cl)c([N+](=O)[O-])nn1CCCC(=O)NC(C)c1ccccc1 (centres undefined)	1.69%
CCC/C=C(\CCC)C(NC(=O)Cc1ccccc1)c1ccc(C(=O)OC)cc1 (centres undefined)	26.8% (active)
Cc1ccc(C(=O)N2CCCC(c3ccccc3)=N2)cc1	0.71%
Cc1cc(O)ccc1-c1cnc2ccccc2n1	-0.67%
CCCc1[nH]nc2c1C(c1c(C)nn(-c3ccccc3)c1Cl)C(C#N)=C(N)O2 (centres undefined)	-1.69%
Cc1ccccc1NC(=O)NC1(C(=O)N2CCCC2)CCCCC1	0.5%
NC(N)=N/N=C/c1ccc(Cl)c([N+](=O)[O-])c1	3.89%
O=C(NNC1=C(C(=O)C(F)(F)F)CCC1)c1ccncc1	0.61%
CC(=O)Nc1nonc1-c1nc2ccccc2n1Cc1ccccn1	1.23%
CN(C)S(=O)(=O)c1cc(NC(=O)CN2C(=O)NC3(CCCc4ccccc43)C2=O)ccc1Cl (centres undefined)	-4.16%

Structure (SMILES)	inhibition
CCCS(=O)(=O)N1CCC(CCOc2ccccc2)(C(=O)OCC)CC1	6.41%
Cc1c(NC(=S)NC(=O)CCc2ccccc2)c(=O)n(-c2ccccc2)n1C	4.67%
CCOc1ccc(C(CCc2ccccc2)NC(=O)c2ccc(OC)c(OC)c2)cc1OCC (centres undefined)	-0.85%
CS(=O)(=O)N1CCCC(C(=O)N2CCOCC2)C1 (centres undefined)	94.5% (active)
CCC(=O)Nc1sc(C(=O)Nc2ccccc2)c(C)c1C(=O)OC	7.74%
O=C(O)c1ccc(/C=N/NC(=O)c2ccc(Br)cc2)cc1	2.79%
COc1ccccc1C1C2=C(COC2=O)Nc2cc3c(cc21)OCO3 (centres undefined)	36.2% (active)
O=C(CN1C(=O)NC2(CCCCCC2)C1=O)NC1CC1	0.75%
COC(=O)c1c(NC(=O)COC(=O)[C@@H](NS(=O)(=O)c2ccccc2)C(C)C)sc2c1CCC2	10.2%
CCN1CCN(CCNC(=O)c2ccc(/C=C3/Sc4ccccc4N(Cc4cccc(C)c4)C3=O)cc2)CC1	23.1% (active)
Cc1ccc(N2C(=O)C3N=NN(CC(=O)N4N=C(c5cccc6ccccc56)CC4c4ccccc4)C3C2=O)cc1 (centres undefined)	20.5% (active)
O=C(c1ccc(Cl)cc1)c1ccc(OCC(O)CN2CCCCC2)cc1 (centres undefined)	6.02%
C/C(=N/O)c1ccc(N2C(=O)C3C4C=CC(C3C2=O)C2C3C(=O)N(c5ccc(/C(C)=N/O)cc5)C(=O)C3C42)cc1 (centres undefined)	20.7% (active)
COc1ccc(Cc2nnc(N/N=C/c3ccccc3O)[nH]c2=O)cc1OC	7.54%
Cc1ccc(OCCCn2c(=O)oc3ccccc32)cc1	8.49%
CCOC(=O)C1CCN(CCC(=O)Nc2cccc(C)c2)CC1	-5.31%
CN1CCN(c2ccc(NC(=O)c3ccc4c(c3)OCCO4)cc2Cl)CC1	12%
COc1ccccc1C(=O)Nc1ccc(NC(=O)c2ccco2)c(C)c1	2.31%
Cc1nc(-c2ccccc2)sc1C(=O)/C=C/c1ccccc1	21.8% (active)
O=S(=O)(O)c1nc2ccccc2n1Cc1ccc(Cl)cc1Cl	-2.49%
OC(COCC1COc2ccccc2O1)CN1CCN(c2ccc(F)cc2)CC1 (centres undefined)	-9.16%
Cc1cc(C(C)(C)C)oc1C(=O)N(CC(=O)NC1CCCC1)Cc1ccc(Cl)cc1	28.1% (active)
Cc1cc(Oc2ccc(Cl)cc2)nc(SCC(=O)c2ccccc2)n1	44.4% (active)
CCC(=O)c1ccc(N2CCN(C(=O)c3cc([N+](=O)[O-])ccc3F)CC2)c(F)c1	-2.39%

Structure (SMILES)	inhibition
CN(C)CCNC(=O)/C(=C/c1cccc([N+](=O)[O-])c1)NC(=O)c1ccccc1	2.65%
COc1ccc(-c2[nH]nc(-c3ccccc3)c2-c2nc3ccccc3[nH]2)cc1	20.3% (active)
COC(=O)CSc1nc(C2CC2)nc2ccccc12	3.03%
c1ccc(-c2[nH]ncc2-c2nc3ccccc3[nH]2)cc1	-3.83%
COn1c(-c2ccc(Cl)cc2Cl)nc2ncccc21	5.03%
CC(C)N(C(=O)CSc1nc(COc2ccccc2)nc2ccccc12)C(C)C	3.31%
COc1ccc(C(=O)CSc2nnc(COc3ccccc3)n2Cc2ccco2)cc1	24.4% (active)
CC1(C)OC(=O)C(=CNC(CO)C(=O)O)C(=O)O1 (centres undefined)	0.88%
CCCc1ccc(OCC(=O)NNC(=S)NC(=O)c2ccco2)cc1	10.6%
COc1cc(CNC2CCCCC2)c(Br)cc1OC1CCCC1	-5.34%
COc1cc2c(C(=O)N3CCN(C)CC3)c(CSc3ccccc3)n(C)c2cc1Br	23.3% (active)
CCCCCCC(=O)Nc1nc(C)c(-c2csc(Nc3cc(Cl)ccc3OC)n2)s1	11.2%
O=C(c1ccc(CSc2ccccc2)cc1)N1CCCCCC1	-0.16%
O=C1c2ccccc2C(=O)N1c1ccccc1S(=O)C(F)(F)F (centres undefined)	21.4% (active)
CCOC(=O)C1CCCN(C(=O)c2cccc(S(=O)(=O)N3CCOCC3)c2)C1 (centres undefined)	-0.08%
CCCCCOC(=O)c1ccc(N2C(=O)C3C4C=CC(C4)C3C2=O)cc1 (centres undefined)	-0.77%
CC(=O)c1nn(-c2cccc(Br)c2)cc1C(=O)c1cccc2ccccc12	-2.46%
O=C(CN1CCN(CC(=O)Nc2ccc3c(c2)OCO3)CC1)Nc1ccc(F)cc1	-3.14%
O=C1c2cccc3cccc(c23)C(=O)N1CCCCCc1n[nH]c(=S)o1	5.39%
CCCOC(=O)c1cc2ccccc2oc1=O	1.89%
Cc1ccc(S(=O)(=O)NC(C(=O)N2CCOCCOCCOCCOCC2)c2ccccc2)cc1 (centres undefined)	5.72%
CNC(=O)COC(=O)c1cc(-c2ccc(OC)cc2)nc2ccccc12	3.85%
